Measured values: ChEMBL document CHEMBL2434889, “New orally effective 3-(2-nitro)phenylpropanamide analgesic derivatives: synthesis and antinociceptive evaluation” (Eur J Med Chem, 2013)
The source made the active and inactive calls.

Tests used:
Mus musculus [1] = experiment: Toxicity in mouse at 3 mg/kg, ip; assay type: organism-based; set-up: dose 3 mg/kg, route intraperitoneal; conditions: in vivo
Mus musculus [2] = experiment: Antinociceptive activity in mouse assessed as inhibition of acetic acid-induced writhing response at 3 mg/kg, ip after 10 mins measured for 10 mins; assay type: functional; conditions: route intraperitoneal
Summary of the method: (§1)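 Mice (20–24 g) dosed intraperitoneally, then given 0.5% aqueous acetic acid i.p. at 10 ml/kg. Stretches (back arching, pelvic rotation, hind-limb extension) were counted in an observation beaker for 10 min, starting 10 min after the acid. % inhibition is versus the control group. n = 50 mice for control and reference groups, 10 per other treatment. ANOVA with Fisher PLSD.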

Mus musculus [3] = experiment: Antinociceptive activity in mouse assessed as inhibition of acetic acid-induced writhing response at 100 umol/kg, ip after 10 mins measured for 10 mins; assay type: functional; summary of the method: as §1
Mus musculus [4] = experiment: Antinociceptive activity in mouse assessed as inhibition of acetic acid-induced writhing response at 15 mg/kg, ip after 10 mins measured for 10 mins; assay type: functional; conditions: route intraperitoneal; summary of the method: as §1
Mus musculus [5] = experiment: Antinociceptive activity in mouse assessed as inhibition of acetic acid-induced writhing response at 100 umol/kg, po after 10 mins measured for 10 mins; assay type: functional
Summary of the method: (§2)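 Oral dosing, with 8 mice per treatment group. Writhing was induced by 0.5% aqueous acetic acid i.p. (10 ml/kg). Stretches were tallied over 10 min, beginning 10 min after the acid. % inhibition of constrictions is relative to the control group. Statistics by ANOVA and Fisher PLSD.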

Mus musculus [6] = experiment: Antinociceptive activity in mouse assessed as inhibition of acetic acid-induced writhing response at 10 umol/kg, po after 10 mins measured for 10 mins; assay type: functional; summary of the method: as §2
Mus musculus [7] = experiment: Antinociceptive activity in mouse assessed as increase of forepaw licking latency at 100 umol/kg, ip measured after 15 to 60 mins by hot plate test; assay type: functional, organism-based
Summary of the method: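 Hot-plate test at 55 °C with groups of 10 mice. Latency to forepaw licking was timed by stopwatch. Baseline was read twice before injection, and only mice reacting within 4–12 s were used. Readings were taken at 15, 30, 45 and 60 min after ip dosing, with a 30 s cutoff. Vehicle was physiological serum; morphine 5 mg/kg served as reference. Data are mean ± SEM, one-way ANOVA with Fisher PLSD.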

Mus musculus [8] = experiment: Antinociceptive activity in mouse assessed as inhibition of acetic acid-induced writhing response at 33.3 umol/kg, po after 10 mins measured for 10 mins; assay type: functional; summary of the method: as §2
Mus musculus [9] = experiment: Toxicity in mouse assessed as effect on locomotion at 33 to 100 umol/kg, ip measured after 25 to 35 mins; assay type: organism-based; conditions: in vivo
Summary of the method: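 Mice were injected ip with drug or saline and returned at once to photocell-beam cages for 1 h. Horizontal locomotion was scored as cage crossings and analysed over 25–35 min post-treatment, the same window as the writhing counts. Methylphenidate 10 mg/kg and haloperidol 0.5 mg/kg served as stimulant and depressant references. Statistics by Fisher PLSD.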

COc1ccc(N2CCN(C(=O)CCc3cc4c(cc3N)OCO4)CC2)cc1
Activity (Mus musculus [1]): Non-toxic | inhibition in vivo at 3 mg/kg (Mus musculus [2]): 21.5%

CCCCCCNC(=O)CCc1cc2c(cc1[N+](=O)[O-])OCO2
inhibition in vivo at 100 µmol/kg (Mus musculus [3]): 26% | Activity (Mus musculus [1]): Non-toxic | inhibition in vivo at 3 mg/kg (Mus musculus [2]): 38.6%

COc1cc(CCC(=O)N2CCOCC2)c([N+](=O)[O-])cc1OC
Activity (Mus musculus [1]): Non-toxic | inhibition in vivo at 3 mg/kg (Mus musculus [2]): 15.3%

O=C(CCc1cc2c(cc1[N+](=O)[O-])OCO2)N1CCN(c2ccc(Cl)c(Cl)c2)CC1
Activity (Mus musculus [1]): Non-toxic | inhibition in vivo at 3 mg/kg (Mus musculus [2]): 22%

CC(=O)Oc1ccccc1C(=O)O [ASPIRIN]
inhibition in vivo at 15 mg/kg (Mus musculus [4]): 62.3% | inhibition in vivo at 100 µmol/kg (Mus musculus [3]): 59% | inhibition in vivo at 100 µmol/kg (Mus musculus [5]): 31.2%

O=C(CCc1cc2c(cc1[N+](=O)[O-])OCO2)N1CCN(c2ccccc2)CC1
Activity (Mus musculus [1]): Non-toxic | inhibition in vivo at 3 mg/kg (Mus musculus [2]): 21.5%

COc1ccc(CCC(=O)N2CCCCC2)cc1OC
Activity (Mus musculus [1]): Non-toxic | inhibition in vivo at 3 mg/kg (Mus musculus [2]): < 0%

O=C(CCc1cc2c(cc1[N+](=O)[O-])OCO2)N1CCN(CCO)CC1
Activity (Mus musculus [1]): Non-toxic | inhibition in vivo at 3 mg/kg (Mus musculus [2]): 32.9%

CCOC(=O)CCc1cc2c(cc1[N+](=O)[O-])OCO2
Activity (Mus musculus [1]): Non-toxic | inhibition in vivo at 3 mg/kg (Mus musculus [2]): 40.5%

O=C(CCc1cc2c(cc1[N+](=O)[O-])OCO2)N1CCOCC1
Activity (Mus musculus [1]): Non-toxic | inhibition in vivo at 3 mg/kg (Mus musculus [2]): 31.4%

O=C(CCc1cc2c(cc1[N+](=O)[O-])OCO2)N1CCCCC1
inhibition in vivo at 100 µmol/kg (Mus musculus [3]): 44.8% | Activity (Mus musculus [1]): Non-toxic | inhibition in vivo at 3 mg/kg (Mus musculus [2]): 25.2%

O=C(CCc1ccc2c(c1)OCO2)N1CCCCC1
Activity (Mus musculus [1]): Non-toxic | inhibition in vivo at 3 mg/kg (Mus musculus [2]): 53%

O=C(CCc1cc2c(cc1[N+](=O)[O-])OCO2)Nc1ccccn1
Activity (Mus musculus [1]): Non-toxic | inhibition in vivo at 3 mg/kg (Mus musculus [2]): 10%

O=C(CCc1cc2c(cc1[N+](=O)[O-])OCO2)N1CCN(c2ccc(F)cc2)CC1
Activity (Mus musculus [1]): Non-toxic | inhibition in vivo at 3 mg/kg (Mus musculus [2]): 14.3%

COc1ccccc1N1CCN(C(=O)CCc2cc3c(cc2[N+](=O)[O-])OCO3)CC1
Activity (Mus musculus [1]): Non-toxic | inhibition in vivo at 3 mg/kg (Mus musculus [2]): 4.8%

COc1cc(CCC(=O)N2CCCCC2)c([N+](=O)[O-])cc1OC
inhibition in vivo at 100 µmol/kg (Mus musculus [3]): 39.1% | Activity (Mus musculus [1]): Non-toxic | inhibition in vivo at 3 mg/kg (Mus musculus [2]): 33%

CC1CCCCN1C(=O)CCc1ccc2c(c1)OCO2 (configuration not stated)
Activity (Mus musculus [1]): Non-toxic | inhibition in vivo at 3 mg/kg (Mus musculus [2]): 20.1%

NC(=O)CCc1cc2c(cc1[N+](=O)[O-])OCO2
Activity (Mus musculus [1]): Non-toxic | inhibition in vivo at 3 mg/kg (Mus musculus [2]): 14.8%

O=C(CCc1cc2c(cc1[N+](=O)[O-])OCO2)Nc1ccccc1
Activity (Mus musculus [1]): Non-toxic | inhibition in vivo at 3 mg/kg (Mus musculus [2]): 12.9%

COc1ccc(N2CCN(C(=O)CCc3ccc4c(c3)OCO4)CC2)cc1
Activity (Mus musculus [1]): Non-toxic | inhibition in vivo at 3 mg/kg (Mus musculus [2]): 2.4%

COc1ccc(N2CCN(C(=O)CCc3cc4c(cc3[N+](=O)[O-])OCO4)CC2)cc1
inhibition in vivo at 10 µmol/kg (Mus musculus [6]): 28.6% | Activity (Mus musculus [7]): inactive | inhibition in vivo at 33.3 µmol/kg (Mus musculus [8]): 35.7% | inhibition in vivo at 100 µmol/kg (Mus musculus [3]): 50% | Activity (Mus musculus [1]): Non-toxic | Activity (Mus musculus [9]): Non-toxic | inhibition in vivo at 3 mg/kg (Mus musculus [2]): 37.2% | inhibition in vivo at 100 µmol/kg (Mus musculus [5]): 40%
